From ChEMBL document CHEMBL1139444, “Oxazolidinone: search for highly potent antibacterial” (2004)
≈ marks a conversion by molar mass, not a printed value.

Tests used:
Assay type in all cases: functional
Streptococcus pyogenes = assay: Minimum inhibitory concentration against Streptococcus pyogenes MTCC 442
Summary of the method: (§1)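 Microbroth dilution MIC determination, with results expressed in μg/mL. Where run in triplicate, the highest MIC of the three replicates is the value reported.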

Staphylococcus aureus [1] = assay: Minimum inhibitory concentration against Staphylococcus aureus ATCC 14154; summary of the method: as §1
Staphylococcus aureus [2] = assay: Minimum inhibitory concentration against Staphylococcus aureus ATCC 25923; summary of the method: as §1
Staphylococcus aureus [3] = assay: Minimum inhibitory concentration against Staphylococcus aureus ATCC 29213; summary of the method: as §1
Klebsiella pneumoniae = assay: Minimum inhibitory concentration against Klebsiella pneumoniae ATCC 10031; summary of the method: as §1
Bacillus cereus = assay: Minimum inhibitory concentration against Bacillus cereus MTCC 430; summary of the method: as §1
[4] = test system: Staphylococcus epidermidis; assay: Minimum inhibitory concentration against Staphylococcus epidermidis MTCC 155; summary of the method: as §1
Enterococcus faecalis [5] = assay: Minimum inhibitory concentration against Enterococcus faecalis MTCC 439; summary of the method: as §1
Staphylococcus aureus [6] = assay: Minimum inhibitory concentration against Staphylococcus aureus MTCC 96; summary of the method: as §1
Enterococcus faecalis [7] = assay: Minimum inhibitory concentration against Enterococcus faecalis ATCC 14506; summary of the method: as §1
Bacillus pumilus = assay: Minimum inhibitory concentration against Bacillus pumilus MTCC 1607; summary of the method: as §1

Structure (SMILES) | MIC (Streptococcus pyogenes) | MIC (Staphylococcus aureus [1]) | MIC (Staphylococcus aureus [2]) | MIC (Staphylococcus aureus [3]) | MIC (Klebsiella pneumoniae) | MIC (Bacillus cereus) | MIC [4] | MIC (Enterococcus faecalis [5]) | MIC (Staphylococcus aureus [6]) | MIC (Enterococcus faecalis [7]) | MIC (Bacillus pumilus)
CC(=O)NC[C@H]1CN(c2ccc(N3CCN(C(=O)/C=C/c4cccc(O)c4)CC3)c(F)c2)C(=O)O1 | 2 µg/mL (≈ 4.14 µM) | 4 µg/mL (≈ 8.29 µM) | 4 µg/mL (≈ 8.29 µM) | 1 µg/mL (≈ 2.07 µM) | > 16 µg/mL | 0.5 µg/mL (≈ 1.04 µM) | 0.25 µg/mL (≈ 0.518 µM) | 1 µg/mL (≈ 2.07 µM) | 2 µg/mL (≈ 4.14 µM) | 1 µg/mL (≈ 2.07 µM) | 0.5 µg/mL (≈ 1.04 µM)
CC(=O)NC[C@H]1CN(c2ccc(N3CCN(C(=O)/C=C/c4ccc(O)c(O)c4)CC3)c(F)c2)C(=O)O1 | 16 µg/mL (≈ 32.1 µM) |  |  |  |  | 16 µg/mL (≈ 32.1 µM) | 4 µg/mL (≈ 8.02 µM) | 8 µg/mL (≈ 16 µM) | 8 µg/mL (≈ 16 µM) |  | 8 µg/mL (≈ 16 µM)
CC(=O)NC[C@H]1CN(c2ccc(N3CCN(C(=O)/C=C/c4ccc(N)cc4)CC3)c(F)c2)C(=O)O1 | 2 µg/mL (≈ 4.15 µM) |  |  |  |  | 1 µg/mL (≈ 2.08 µM) | 0.5 µg/mL (≈ 1.04 µM) | 1 µg/mL (≈ 2.08 µM) | 1 µg/mL (≈ 2.08 µM) |  | 1 µg/mL (≈ 2.08 µM)
CC(=O)NC[C@H]1CN(c2ccc(N3CCN(C(=O)/C=C/c4ccccc4)CC3)c(F)c2)C(=O)O1 | 2 µg/mL (≈ 4.29 µM) | 4 µg/mL (≈ 8.57 µM) | 2 µg/mL (≈ 4.29 µM) | 4 µg/mL (≈ 8.57 µM) | > 16 µg/mL | 1 µg/mL (≈ 2.14 µM) | 0.5 µg/mL (≈ 1.07 µM) | 2 µg/mL (≈ 4.29 µM) | 4 µg/mL (≈ 8.57 µM) | 1 µg/mL (≈ 2.14 µM) | 1 µg/mL (≈ 2.14 µM)
C/C(S)=N/C[C@H]1CN(c2ccc(N3CCN(C(=O)/C=C/c4ccc(F)cc4)CC3)c(F)c2)C(=O)O1 | 2 µg/mL (≈ 4 µM) | 1 µg/mL (≈ 2 µM) | 4 µg/mL (≈ 7.99 µM) | 4 µg/mL (≈ 7.99 µM) | > 16 µg/mL | 0.5 µg/mL (≈ 0.999 µM) | 0.5 µg/mL (≈ 0.999 µM) | 0.5 µg/mL (≈ 0.999 µM) | 1 µg/mL (≈ 2 µM) | 2 µg/mL (≈ 4 µM) | 0.5 µg/mL (≈ 0.999 µM)
COc1ccc(/C=C/C(=O)N2CCN(c3ccc(N4C[C@H](CNC(C)=O)OC4=O)cc3F)CC2)cc1 | 4 µg/mL (≈ 8.06 µM) |  |  |  |  | 2 µg/mL (≈ 4.03 µM) | 1 µg/mL (≈ 2.01 µM) | 4 µg/mL (≈ 8.06 µM) | 4 µg/mL (≈ 8.06 µM) |  | 2 µg/mL (≈ 4.03 µM)
C/C(S)=N/C[C@H]1CN(c2ccc(N3CCN(C(=O)/C=C/c4ccc5c(c4)OCO5)CC3)c(F)c2)C(=O)O1 | 4 µg/mL (≈ 7.6 µM) | 1 µg/mL (≈ 1.9 µM) | 0.5 µg/mL (≈ 0.95 µM) | 1 µg/mL (≈ 1.9 µM) | 2 µg/mL (≈ 3.8 µM) | 0.25 µg/mL (≈ 0.475 µM) | 1 µg/mL (≈ 1.9 µM) | 8 µg/mL (≈ 15.2 µM) | 1 µg/mL (≈ 1.9 µM) | 0.25 µg/mL (≈ 0.475 µM) | 0.25 µg/mL (≈ 0.475 µM)
CC(=O)NC[C@H]1CN(c2ccc(N3CCN(C(=O)/C=C/c4ccc5c(c4)OCO5)CC3)c(F)c2)C(=O)O1 | 2 µg/mL (≈ 3.92 µM) | 2 µg/mL (≈ 3.92 µM) | 4 µg/mL (≈ 7.84 µM) | 4 µg/mL (≈ 7.84 µM) | > 16 µg/mL | 1 µg/mL (≈ 1.96 µM) | 1 µg/mL (≈ 1.96 µM) | 1 µg/mL (≈ 1.96 µM) | 2 µg/mL (≈ 3.92 µM) | 2 µg/mL (≈ 3.92 µM) | 1 µg/mL (≈ 1.96 µM)
NC(=S)NC[C@H]1CN(c2ccc(N3CCN(C(=O)/C=C/c4ccccc4)CC3)c(F)c2)C(=O)O1 | 0.25 µg/mL (≈ 0.517 µM) | 2 µg/mL (≈ 4.14 µM) | 2 µg/mL (≈ 4.14 µM) | 1 µg/mL (≈ 2.07 µM) | 8 µg/mL (≈ 16.5 µM) | 0.25 µg/mL (≈ 0.517 µM) | 1 µg/mL (≈ 2.07 µM) | 0.5 µg/mL (≈ 1.03 µM) | 1 µg/mL (≈ 2.07 µM) | 0.5 µg/mL (≈ 1.03 µM) | 1 µg/mL (≈ 2.07 µM)
CC(=O)NC[C@H]1CN(c2ccc(N3CCN(C(=O)/C=C/c4ccc(F)c(F)c4)CC3)c(F)c2)C(=O)O1 | 4 µg/mL (≈ 7.96 µM) |  |  |  |  | 4 µg/mL (≈ 7.96 µM) | > 16 µg/mL | > 16 µg/mL | > 16 µg/mL |  | 16 µg/mL (≈ 31.8 µM)
CC(=O)NC[C@H]1CN(c2ccc(N3CCN(C(=O)CO)CC3)c(F)c2)C(=O)O1 [EPEREZOLID] | 4 µg/mL (≈ 10.1 µM) | 4 µg/mL (≈ 10.1 µM) | 4 µg/mL (≈ 10.1 µM) | 4 µg/mL (≈ 10.1 µM) | > 16 µg/mL | 2 µg/mL (≈ 5.07 µM) | 1 µg/mL (≈ 2.54 µM) | 4 µg/mL (≈ 10.1 µM) |  | 2 µg/mL (≈ 5.07 µM) | 2 µg/mL (≈ 5.07 µM)
CC(=O)NC[C@H]1CN(c2ccc(N3CCN(C(=O)/C=C/c4ccc(OC(=O)C(C)(C)C)cc4)CC3)c(F)c2)C(=O)O1 | > 16 µg/mL |  |  |  |  | 16 µg/mL (≈ 28.2 µM) | 4 µg/mL (≈ 7.06 µM) | 8 µg/mL (≈ 14.1 µM) | > 16 µg/mL |  | 8 µg/mL (≈ 14.1 µM)
CC(=O)NC[C@H]1CN(c2ccc(N3CCN(C(=O)/C=C/c4ccc(NC(C)=O)cc4)CC3)c(F)c2)C(=O)O1 | 8 µg/mL (≈ 15.3 µM) |  |  |  |  | 4 µg/mL (≈ 7.64 µM) | 4 µg/mL (≈ 7.64 µM) | 4 µg/mL (≈ 7.64 µM) | 8 µg/mL (≈ 15.3 µM) |  | 8 µg/mL (≈ 15.3 µM)
N=C(S)NC[C@H]1CN(c2ccc(N3CCN(C(=O)/C=C/c4ccc5c(c4)OCO5)CC3)c(F)c2)C(=O)O1 | 0.5 µg/mL (≈ 0.948 µM) | 1 µg/mL (≈ 1.9 µM) | 2 µg/mL (≈ 3.79 µM) | 2 µg/mL (≈ 3.79 µM) | > 16 µg/mL | 1 µg/mL (≈ 1.9 µM) | 0.25 µg/mL (≈ 0.474 µM) | 0.25 µg/mL (≈ 0.474 µM) | 1 µg/mL (≈ 1.9 µM) | 0.5 µg/mL (≈ 0.948 µM) | 1 µg/mL (≈ 1.9 µM)
C/C(S)=N/C[C@H]1CN(c2ccc(N3CCN(C(=O)/C=C/c4ccccc4)CC3)c(F)c2)C(=O)O1 | 0.5 µg/mL (≈ 1.04 µM) | 2 µg/mL (≈ 4.14 µM) | 1 µg/mL (≈ 2.07 µM) | 1 µg/mL (≈ 2.07 µM) | > 16 µg/mL | 0.5 µg/mL (≈ 1.04 µM) | 0.25 µg/mL (≈ 0.518 µM) | 0.5 µg/mL (≈ 1.04 µM) | 2 µg/mL (≈ 4.14 µM) | 0.5 µg/mL (≈ 1.04 µM) | 0.5 µg/mL (≈ 1.04 µM)
CC(=O)NC[C@H]1CN(c2ccc(N3CCN(C(=O)/C=C/c4ccc(OC(C)=O)c(OC(C)=O)c4)CC3)c(F)c2)C(=O)O1 | 4 µg/mL (≈ 6.87 µM) |  |  |  |  | 2 µg/mL (≈ 3.43 µM) | 1 µg/mL (≈ 1.72 µM) | 2 µg/mL (≈ 3.43 µM) | 4 µg/mL (≈ 6.87 µM) |  | 2 µg/mL (≈ 3.43 µM)
CC(=O)NC[C@H]1CN(c2ccc(N3CCOCC3)c(F)c2)C(=O)O1 [LINEZOLID] | 0.5 µg/mL (≈ 1.48 µM) |  |  |  | > 16 µg/mL | 2 µg/mL (≈ 5.93 µM) | 2 µg/mL (≈ 5.93 µM) |  |  |  | 1 µg/mL (≈ 2.96 µM)
CSc1ccc(/C=C/C(=O)N2CCN(c3ccc(N4C[C@H](CNC(C)=O)OC4=O)cc3F)CC2)cc1 | 16 µg/mL (≈ 31.2 µM) |  |  |  |  | 2 µg/mL (≈ 3.9 µM) | 1 µg/mL (≈ 1.95 µM) | 2 µg/mL (≈ 3.9 µM) | 16 µg/mL (≈ 31.2 µM) |  | 2 µg/mL (≈ 3.9 µM)
CC(=O)NC[C@H]1CN(c2ccc(N3CCN(C(=O)/C=C/c4ccc(O)cc4)CC3)c(F)c2)C(=O)O1 | 2 µg/mL (≈ 4.14 µM) | 2 µg/mL (≈ 4.14 µM) | 1 µg/mL (≈ 2.07 µM) | 2 µg/mL (≈ 4.14 µM) | > 16 µg/mL | 0.5 µg/mL (≈ 1.04 µM) | 0.25 µg/mL (≈ 0.518 µM) | 1 µg/mL (≈ 2.07 µM) | 2 µg/mL (≈ 4.14 µM) | 2 µg/mL (≈ 4.14 µM) | 1 µg/mL (≈ 2.07 µM)
CC(=O)NC[C@H]1CN(c2ccc(N3CCN(C(=O)/C=C/c4ccc(OS(C)(=O)=O)cc4)CC3)c(F)c2)C(=O)O1 | 2 µg/mL (≈ 3.57 µM) |  |  |  |  | 1 µg/mL (≈ 1.78 µM) | 8 µg/mL (≈ 14.3 µM) | 4 µg/mL (≈ 7.14 µM) | 8 µg/mL (≈ 14.3 µM) |  | 4 µg/mL (≈ 7.14 µM)
CC(=O)NC[C@H]1CN(c2ccc(N3CCN(C(=O)/C=C/c4ccc(F)cc4)CC3)c(F)c2)C(=O)O1 | 8 µg/mL (≈ 16.5 µM) |  |  |  |  | 4 µg/mL (≈ 8.26 µM) | 2 µg/mL (≈ 4.13 µM) | 4 µg/mL (≈ 8.26 µM) | 16 µg/mL (≈ 33 µM) |  | 4 µg/mL (≈ 8.26 µM)
CC(=O)NC[C@H]1CN(c2ccc(N3CCN(C(=O)/C=C/c4ccc(-c5ccccc5)cc4)CC3)c(F)c2)C(=O)O1 | > 16 µg/mL |  |  |  |  | > 16 µg/mL | > 16 µg/mL | > 16 µg/mL | > 16 µg/mL |  | > 16 µg/mL
C/C(S)=N/C[C@H]1CN(c2ccc(N3CCN(C(=O)/C=C/c4ccc(O)cc4)CC3)c(F)c2)C(=O)O1 | 0.5 µg/mL (≈ 1 µM) | 0.5 µg/mL (≈ 1 µM) | 0.25 µg/mL (≈ 0.501 µM) | 0.5 µg/mL (≈ 1 µM) | 4 µg/mL (≈ 8.02 µM) | 0.25 µg/mL (≈ 0.501 µM) | ≤ 0.12 µg/mL | 1 µg/mL (≈ 2.01 µM) | 0.25 µg/mL (≈ 0.501 µM) | 0.25 µg/mL (≈ 0.501 µM) | 0.25 µg/mL (≈ 0.501 µM)
CC(=O)NC[C@H]1CN(c2ccc(N3CCN(C(=O)/C=C/c4ccc([N+](=O)[O-])cc4)CC3)c(F)c2)C(=O)O1 | 1 µg/mL (≈ 1.95 µM) |  |  |  |  | 1 µg/mL (≈ 1.95 µM) | 4 µg/mL (≈ 7.82 µM) | 4 µg/mL (≈ 7.82 µM) | 4 µg/mL (≈ 7.82 µM) |  | 2 µg/mL (≈ 3.91 µM)
